29 compounds from ChEMBL document CHEMBL1944638, “Quinol derivatives as potential trypanocidal agents” (Bioorg Med Chem, 2012) can be followed below.

By EC50 is commonly meant the concentration that produces a half-maximal response. Lower therefore signals greater potency.

Series [1] can be described thus: Selectivity ratio of EC50 for human MRC5 cells to EC50 for blood stream form of Trypanosoma brucei. Type of series: ADME, cell-based. As to conditions: read-out: Ratio EC50. The essentials:
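Ratio of EC50 in human MRC5 cells over EC50 in bloodstream-form T. brucei, both from 96-well HTS whole-cell assays. Each EC50 is the arithmetic mean of independent determinations, reported with SD and number of repeats.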

The subject of another series is Trypanosoma brucei. Nature of the series: Antitrypanosomal activity against blood stream form of Trypanosoma brucei after 69 hrs by resazurin-based fluorescence assay. Type of series: functional, organism-based. The gist of the method:
(§1)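 96-well HTS whole-cell assay against bloodstream-form T. brucei and human MRC5 cells. EC50 values are the arithmetic mean of independent determinations, with SD and number of repeats. Species selectivity is EC50 (MRC5)/EC50 (T. brucei).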
For orientation: Alamar Blue is a resazurin reagent that responds to reducing activity.

Another series deals with MRC5. Nature of the series: Cytotoxicity against human MRC5 cells after 3 days by resazurin-based fluorescence assay. Type of series: cell-based. As to conditions: MRC5, 72 h. The essentials:
as §1

The structures appear in SMILES notation. Some results are limits rather than exact numbers.

Take `O=C1C=CC(O)(c2cc3cnccc3n2S(=O)(=O)c2ccccc2)C=C1`: in series [1], the selectivity ratio was 2.
As to `O=C1C=CC(O)(c2nc3ccccc3s2)C=C1`, the figures for the EC50 with Trypanosoma brucei and in the series on MRC5 were 77 nM and 180 nM, respectively. Also, in series [1], the selectivity ratio is 2.
Take `O=C1C=CC(O)(c2cc3ccccc3n2S(=O)(=O)c2ccc(CCC(=O)O)cc2)C=C1`: the selectivity ratio in series [1] worked out at 4.5.
The same measure, in the same setting: for `O=C1C=CC(O)(c2cn(CCC(=O)Nc3ccccc3)nn2)C=C1` the value was 7; for `Nc1nc(N)nc(NCCCOC(=O)CCc2ccc(S(=O)(=O)n3c(C4(O)C=CC(=O)C=C4)cc4ccccc43)cc2)n1`, 2.7; for `O=C1C=CC(O)(c2cc3ccccc3n2S(=O)(=O)c2ccc(CCCO)cc2)C=C1`, 2.
Regarding `O=C1C=CC(O)(c2cc3ccccc3n2S(=O)(=O)c2ccccc2)C=C1`, the 50% effective concentration (EC50) in the series on Trypanosoma brucei amounted to 53 nM; in the series on MRC5, 110 nM. Moreover, the selectivity ratio in series [1] stood at 2.
Regarding `CS(=O)(=O)c1ccc(S(=O)(=O)n2c(C3(O)C=CC(=O)C=C3)cc3ccccc32)cc1`, the selectivity ratio in series [1] came to 2.
In the series on MRC5, `Nc1nc(N)nc(-n2cc(C3(O)C=CC(=O)C=C3)nn2)n1` displayed an EC50 of over 50000 nM. In addition, the selectivity ratio in series [1] is over 8.
Regarding `Oc1ccc(-c2nc3ccccc3s2)cc1`, the EC50 with Trypanosoma brucei and with MRC5 was over 50000 nM each time.
For the compound `CC(=O)NCCc1ccc(S(=O)(=O)n2c(C3(O)C=CC(=O)C=C3)cc3ccccc32)cc1`, in series [1], the selectivity ratio was 3.
For `C#CC1(O)C=CC(=O)C=C1`, in series [1], the selectivity ratio is 1.
On the same count and under the same terms, for `COC(=O)CCc1ccc(S(=O)(=O)n2c(C3(O)C=CC(=O)C=C3)cc3ccccc32)cc1` the value was 2; for `O=C1C=CC(O)(C#Cc2ccc(CC(=O)Nc3ccccc3)cc2)C=C1`, 0.3.
Same read-out and setting: for `CN1CCN(C(=O)CCc2ccc(S(=O)(=O)n3c(C4(O)C=CC(=O)C=C4)cc4ccccc43)cc2)CC1` the value was 3.
In the case of `N=C(N)c1ccc(-n2cc(C3(O)C=CC(=O)C=C3)nn2)cc1`, the EC50 in the series with MRC5 is over 50000 nM. The selectivity ratio in series [1] was over 5.
Take `O=C1C=CC(O)(c2cc3ccccc3n2S(=O)(=O)c2ccc(CCC(=O)N3CCOCC3)cc2)C=C1`: the selectivity ratio in series [1] stood at 2.
For `O=C1C=CC(O)(c2nc3ccccc3s2)C(Cl)=C1` (configuration not stated), the selectivity ratio in series [1] was found to be 1.
On the same count and under the same terms, for `Nc1nc(N)nc(NCCCNC(=O)CCc2ccc(S(=O)(=O)n3c(C4(O)C=CC(=O)C=C4)cc4ccccc43)cc2)n1` the value was 5.6; for `CN1CCN(CCCc2ccc(S(=O)(=O)n3c(C4(O)C=CC(=O)C=C4)cc4ccccc43)cc2)CC1`, 3; for `COc1ccc(Cn2cc(C3(O)C=CC(=O)C=C3)nn2)cc1`, 3.
As to `COc1ccc(-n2cc(C3(O)C=CC(=O)C=C3)nn2)cc1`, the 50% effective concentration (EC50) stood at 130 nM with Trypanosoma brucei and 310 nM in the series on MRC5. In addition, the selectivity ratio in series [1] turned out to be 2.
Turning to `CC(=O)OC[C@H]1O[C@@H](n2cc(C3(O)C=CC(=O)C=C3)nn2)[C@H](OC(C)=O)[C@@H](OC(C)=O)[C@H]1OC(C)=O`, the selectivity ratio in series [1] was over 5.
On the same count and under the same terms, for `Cc1ccc(S(=O)(=O)n2c(C3(O)C=CC(=O)C=C3)cc3ccncc32)cc1` the value was 2.
As for `O=C1C=CC(O)(c2ccccc2)C=C1`, the EC50 was found to be 750 nM in the series on Trypanosoma brucei and 1700 nM with MRC5. The selectivity ratio in series [1] is 2.
In the same order, the values of `O=C1C=CC(O)(c2cc3ccc(F)cc3n2S(=O)(=O)c2ccccc2)C=C1` are 100 nM, 170 nM and 2.
As to `O=C1C=CC(O)(c2cn(-c3ccc4ncsc4c3)nn2)C=C1`, in series [1], the selectivity ratio stood at 3.
`O=C1C=CC(O)(c2cc3ccccc3n2S(=O)(=O)c2ccc(CCCN3CCOCC3)cc2)C=C1`: the selectivity ratio in series [1] turned out to be 3.
On the same count and under the same terms, for `CCOC(=O)Nc1ccc(S(=O)(=O)n2c(C3(O)C=CC(=O)C=C3)cc3ccccc32)cc1` the value was 2.
